Source: PMC6606825 (Journal of Ginseng Research, 2018)

Experiment: Pharmacokinetics of CK and its metabolite 20
Type: in vivo, healthy Chinese volunteers
Method in brief: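 Healthy adults given one oral tablet dose fasting (overnight, or 10 h in a crossover food-effect arm); 30 subjects from the 100/200/400 mg groups were pooled with 24 from 200 mg fasting periods. Plasma was stored at −70°C, extracted with MTBE plus internal standards and assayed by LC-MS/MS. Cmax was observed and AUClast calculated by linear trapezoid, each divided by dose. The metabolite/parent ratio was also calculated. Genotyping used Sequenom MassARRAY, and log-transformed values were compared by one-way ANOVA.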

[1] = ABCC4 rs2274406 TT (first line), mean (SD)
[2] = ABCC4 rs2274406 TT (third line), mean (SD)
[3] = ABCG2 rs2054576 AA (first line), mean (SD)
[4] = ABCG2 rs2054576 AA (third line), mean (SD)

Ratio 20(S)-PPD/CK AUClast/D (ABCC4 rs1151471 TT, mean (SD)): 2.12 (2.57) % | Ratio 20(S)-PPD/CK Cmax/D (ABCC4 rs1151471 TT, mean (SD)): 0.52 (0.50) % | 20(S)-PPD AUClast/D (ABCC4 rs1189437 GG, n = 1): 3.78 (−) | 20(S)-PPD Cmax/D (ABCC4 rs1189437 GG, n = 1): 0.11 (−) | Ratio 20(S)-PPD/CK AUClast/D (ABCC4 rs1189437 GG, n = 1): 31.18 (−) % | Ratio 20(S)-PPD/CK Cmax/D (ABCC4 rs1189437 GG, n = 1): 6.05 (−) % | 20(S)-PPD AUClast/D (ABCC4 rs1189437 GT, mean (SD)): 1.25 (0.80) | 20(S)-PPD Cmax/D (ABCC4 rs1189437 GT, mean (SD)): 0.05 (0.03) | Ratio 20(S)-PPD/CK AUClast/D (ABCC4 rs1189437 GT, mean (SD)): 7.87 (7.32) % | Ratio 20(S)-PPD/CK Cmax/D (ABCC4 rs1189437 GT, mean (SD)): 2.35 (2.55) % | 20(S)-PPD AUClast/D (ABCC4 rs1189437 TT, mean (SD)): 0.54 (0.49) | 20(S)-PPD Cmax/D (ABCC4 rs1189437 TT, mean (SD)): 0.02 (0.02) | Ratio 20(S)-PPD/CK AUClast/D (ABCC4 rs1189437 TT, mean (SD)): 2.03 (2.50) % | Ratio 20(S)-PPD/CK Cmax/D (ABCC4 rs1189437 TT, mean (SD)): 0.50 (0.49) % | 20(S)-PPD AUClast/D (ABCC4 rs1751034 TC, mean (SD)): 1.51 (1.01) | 20(S)-PPD Cmax/D (ABCC4 rs1751034 TC, mean (SD)): 0.05 (0.04) | Ratio 20(S)-PPD/CK Cmax/D (ABCC4 rs1751034 TC, mean (SD)): 2.88 (2.68) % | 20(S)-PPD AUClast/D (ABCC4 rs1751034 TT, mean (SD)): 0.59 (0.51) | 20(S)-PPD Cmax/D (ABCC4 rs1751034 TT, mean (SD)): 0.02 (0.02) | Ratio 20(S)-PPD/CK AUClast/D (ABCC4 rs1751034 TT, mean (SD)): 2.17 (2.45) % | Ratio 20(S)-PPD/CK Cmax/D (ABCC4 rs1751034 TT, mean (SD)): 0.55 (0.50) % | 20(S)-PPD AUClast/D (ABCC4 rs2274406 CT, mean (SD)): 0.77 (0.73) | 20(S)-PPD Cmax/D (ABCC4 rs2274406 CT, mean (SD)): 0.03 (0.03) | Ratio 20(S)-PPD/CK AUClast/D (ABCC4 rs2274406 CT, mean (SD)): 3.81 (4.77) % | Ratio 20(S)-PPD/CK Cmax/D (ABCC4 rs2274406 CT, mean (SD)): 1.15 (1.88) % | 20(S)-PPD AUClast/D [1]: 0.78 (0.55) | 20(S)-PPD Cmax/D [1]: 0.03 (0.03) | Ratio 20(S)-PPD/CK AUClast/D [1]: 2.75 (2.87) % | Ratio 20(S)-PPD/CK Cmax/D [1]: 0.63 (0.46) % | 20(S)-PPD AUClast/D [2]: 0.97 (1.01) | 20(S)-PPD Cmax/D [2]: 0.03 (0.03) | Ratio 20(S)-PPD/CK AUClast/D [2]: 6.34 (9.72) % | Ratio 20(S)-PPD/CK Cmax/D [2]: 1.49 (1.93) % | 20(S)-PPD AUClast/D (ABCC4 rs2274407 CA, mean (SD)): 0.70 (0.61) | 20(S)-PPD Cmax/D (ABCC4 rs2274407 CA, mean (SD)): 0.03 (0.02) | Ratio 20(S)-PPD/CK AUClast/D (ABCC4 rs2274407 CA, mean (SD)): 3.96 (6.67) % | Ratio 20(S)-PPD/CK Cmax/D (ABCC4 rs2274407 CA, mean (SD)): 1.04 (1.40) % | 20(S)-PPD AUClast/D (ABCC4 rs2274407 CC, mean (SD)): 0.87 (0.83) | 20(S)-PPD Cmax/D (ABCC4 rs2274407 CC, mean (SD)): 0.03 (0.03) | Ratio 20(S)-PPD/CK AUClast/D (ABCC4 rs2274407 CC, mean (SD)): 4.39 (6.18) % | Ratio 20(S)-PPD/CK Cmax/D (ABCC4 rs2274407 CC, mean (SD)): 1.18 (1.84) % | 20(S)-PPD AUClast/D (ABCC4 rs4148546 AA, mean (SD)): 1.01 (0.97) | 20(S)-PPD Cmax/D (ABCC4 rs4148546 AA, mean (SD)): 0.03 (0.03) | Ratio 20(S)-PPD/CK AUClast/D (ABCC4 rs4148546 AA, mean (SD)): 6.66 (9.45) % | Ratio 20(S)-PPD/CK Cmax/D (ABCC4 rs4148546 AA, mean (SD)): 1.37 (1.86) % | 20(S)-PPD AUClast/D (ABCC4 rs4148546 GA, mean (SD)): 0.87 (0.75) | 20(S)-PPD Cmax/D (ABCC4 rs4148546 GA, mean (SD)): 0.03 (0.03) | Ratio 20(S)-PPD/CK AUClast/D (ABCC4 rs4148546 GA, mean (SD)): 4.17 (4.77) % | Ratio 20(S)-PPD/CK Cmax/D (ABCC4 rs4148546 GA, mean (SD)): 1.32 (1.94) % | 20(S)-PPD AUClast/D (ABCC4 rs4148546 GG, mean (SD)): 0.47 (0.46) | 20(S)-PPD Cmax/D (ABCC4 rs4148546 GG, mean (SD)): 0.02 (0.02) | Ratio 20(S)-PPD/CK AUClast/D (ABCC4 rs4148546 GG, mean (SD)): 1.34 (1.47) % | Ratio 20(S)-PPD/CK Cmax/D (ABCC4 rs4148546 GG, mean (SD)): 0.41 (0.46) % | 20(S)-PPD AUClast/D [3]: 0.78 (0.79) | 20(S)-PPD Cmax/D [3]: 0.03 (0.03) | Ratio 20(S)-PPD/CK AUClast/D [3]: 4.17 (5.11) % | Ratio 20(S)-PPD/CK Cmax/D [3]: 1.26 (1.98) % | 20(S)-PPD AUClast/D [4]: 2.05 (1.51) | 20(S)-PPD Cmax/D [4]: 0.06 (0.04) | Ratio 20(S)-PPD/CK AUClast/D [4]: 12.95 (15.83) % | Ratio 20(S)-PPD/CK Cmax/D [4]: 2.56 (3.02) % | 20(S)-PPD AUClast/D (ABCG2 rs2054576 GA, mean (SD)): 0.73 (0.53) | 20(S)-PPD Cmax/D (ABCG2 rs2054576 GA, mean (SD)): 0.03 (0.02) | Ratio 20(S)-PPD/CK AUClast/D (ABCG2 rs2054576 GA, mean (SD)): 3.30 (5.27) % | Ratio 20(S)-PPD/CK Cmax/D (ABCG2 rs2054576 GA, mean (SD)): 0.83 (1.11) % | 20(S)-PPD AUClast/D (ABCG2 rs2231142 GG, mean (SD)): 0.62 (0.53) | 20(S)-PPD Cmax/D (ABCG2 rs2231142 GG, mean (SD)): 0.02 (0.02) | Ratio 20(S)-PPD/CK AUClast/D (ABCG2 rs2231142 GG, mean (SD)): 2.95 (3.04) % | Ratio 20(S)-PPD/CK Cmax/D (ABCG2 rs2231142 GG, mean (SD)): 0.78 (0.71) % | 20(S)-PPD AUClast/D (ABCG2 rs2231142 GT, mean (SD)): 0.88 (0.83) | 20(S)-PPD Cmax/D (ABCG2 rs2231142 GT, mean (SD)): 0.03 (0.04) | Ratio 20(S)-PPD/CK AUClast/D (ABCG2 rs2231142 GT, mean (SD)): 4.13 (5.64) % | Ratio 20(S)-PPD/CK Cmax/D (ABCG2 rs2231142 GT, mean (SD)): 1.45 (2.39) % | 20(S)-PPD AUClast/D (ABCG2 rs2231142 TT, mean (SD)): 2.05 (1.51) | 20(S)-PPD Cmax/D (ABCG2 rs2231142 TT, mean (SD)): 0.06 (0.04) | Ratio 20(S)-PPD/CK AUClast/D (ABCG2 rs2231142 TT, mean (SD)): 12.95 (15.83) % | Ratio 20(S)-PPD/CK Cmax/D (ABCG2 rs2231142 TT, mean (SD)): 2.56 (3.02) % | 20(S)-PPD AUClast/D (ABCG2 rs2231148 AA, mean (SD)): 0.68 (0.31) | 20(S)-PPD Cmax/D (ABCG2 rs2231148 AA, mean (SD)): 0.03 (0.01) | Ratio 20(S)-PPD/CK AUClast/D (ABCG2 rs2231148 AA, mean (SD)): 3.01 (2.32) % | Ratio 20(S)-PPD/CK Cmax/D (ABCG2 rs2231148 AA, mean (SD)): 0.84 (0.60) % | 20(S)-PPD AUClast/D (ABCG2 rs2231148 AT, mean (SD)): 0.93 (0.97) | 20(S)-PPD Cmax/D (ABCG2 rs2231148 AT, mean (SD)): 0.03 (0.04) | Ratio 20(S)-PPD/CK AUClast/D (ABCG2 rs2231148 AT, mean (SD)): 4.06 (6.40) % | Ratio 20(S)-PPD/CK Cmax/D (ABCG2 rs2231148 AT, mean (SD)): 1.42 (2.72) % | 20(S)-PPD AUClast/D (ABCG2 rs2231148 TT, mean (SD)): 0.80 (0.80) | 20(S)-PPD Cmax/D (ABCG2 rs2231148 TT, mean (SD)): 0.03 (0.02) | Ratio 20(S)-PPD/CK AUClast/D (ABCG2 rs2231148 TT, mean (SD)): 4.75 (7.36) % | Ratio 20(S)-PPD/CK Cmax/D (ABCG2 rs2231148 TT, mean (SD)): 1.11 (1.45) % | 20(S)-PPD AUClast/D (ABCG2 rs2725248 AA, mean (SD)): 0.69 (0.78) | 20(S)-PPD Cmax/D (ABCG2 rs2725248 AA, mean (SD)): 0.02 (0.03) | Ratio 20(S)-PPD/CK AUClast/D (ABCG2 rs2725248 AA, mean (SD)): 3.94 (7.05) % | Ratio 20(S)-PPD/CK Cmax/D (ABCG2 rs2725248 AA, mean (SD)): 0.92 (1.40) % | 20(S)-PPD AUClast/D (ABCG2 rs2725248 CA, mean (SD)): 1.05 (0.79) | 20(S)-PPD Cmax/D (ABCG2 rs2725248 CA, mean (SD)): 0.04 (0.03) | Ratio 20(S)-PPD/CK AUClast/D (ABCG2 rs2725248 CA, mean (SD)): 4.84 (5.49) % | Ratio 20(S)-PPD/CK Cmax/D (ABCG2 rs2725248 CA, mean (SD)): 1.53 (2.29) % | 20(S)-PPD AUClast/D (ABCG2 rs2725248 CC, mean (SD)): 0.96 (1.03) | 20(S)-PPD Cmax/D (ABCG2 rs2725248 CC, mean (SD)): 0.03 (0.03) | Ratio 20(S)-PPD/CK AUClast/D (ABCG2 rs2725248 CC, mean (SD)): 3.24 (3.92) %
SMILES: CC(C)=CCC[C@](C)(O)[C@H]1CC[C@]2(C)[C@@H]1[C@H](O)C[C@@H]1[C@@]3(C)CC[C@H](O)C(C)(C)[C@@H]3CC[C@]12C [20(S)-PPD, 20(S)-protopanaxadiol]
